Measurements from ChEMBL document CHEMBL4706601, “The endocannabinoid system dual-target ligand N-cycloheptyl-1,2-dihydro-5-bromo-1-(4-fluorobenzyl)-6-methyl-2-oxo-pyridine-3-carboxamide improves disease severity in a mouse model of multiple sclerosis” (Eur J Med Chem, 2020).
Active and inactive are the calls of the source.

What was measured:
Cannabinoid receptor 1 [1] = molecular target: T1, Cannabinoid receptor 1 (Homo sapiens, UniProt P21554); test: Displacement of [3H]CP55940 from recombinant human CB1R expressed in CHO cell membranes incubated for 90 mins; design: species or system Membrane
T1 sequence (P21554 whole entry): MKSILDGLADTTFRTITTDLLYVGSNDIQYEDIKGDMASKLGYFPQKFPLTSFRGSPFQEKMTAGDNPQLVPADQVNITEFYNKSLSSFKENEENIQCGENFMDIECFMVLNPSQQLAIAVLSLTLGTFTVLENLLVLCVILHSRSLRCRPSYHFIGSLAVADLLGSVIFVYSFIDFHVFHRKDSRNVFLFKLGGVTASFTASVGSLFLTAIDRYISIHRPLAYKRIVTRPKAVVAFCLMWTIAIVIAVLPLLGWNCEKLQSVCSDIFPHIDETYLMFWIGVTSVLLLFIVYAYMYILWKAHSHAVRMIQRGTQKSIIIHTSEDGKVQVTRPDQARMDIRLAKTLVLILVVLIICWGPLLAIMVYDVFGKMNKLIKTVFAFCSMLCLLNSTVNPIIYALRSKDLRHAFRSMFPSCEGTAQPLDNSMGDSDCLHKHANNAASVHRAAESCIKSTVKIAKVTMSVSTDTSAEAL

[2] = molecular target: T2, Monoacylglycerol lipase ABHD6 (Homo sapiens, UniProt Q9BV23); test: Inhibition of human ABHD6 expressed in HEK293 cells using 2-OG as substrate preincubated for 30 mins followed by substrate addition and measured after 5 mins by liquid scintillation spectroscopy; assay type: cell-based
T2 sequence (Q9BV23 whole entry): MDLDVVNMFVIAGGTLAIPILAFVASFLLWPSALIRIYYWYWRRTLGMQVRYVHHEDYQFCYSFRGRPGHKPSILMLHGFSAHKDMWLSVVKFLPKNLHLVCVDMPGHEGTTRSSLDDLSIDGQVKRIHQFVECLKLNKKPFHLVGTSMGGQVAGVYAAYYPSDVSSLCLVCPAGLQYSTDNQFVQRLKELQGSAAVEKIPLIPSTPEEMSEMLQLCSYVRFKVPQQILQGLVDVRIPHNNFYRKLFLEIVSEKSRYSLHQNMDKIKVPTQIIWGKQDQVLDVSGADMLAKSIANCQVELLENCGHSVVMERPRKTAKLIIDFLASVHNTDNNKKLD
Procedure, shortened: (§1)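 Homogenates (40 µg) from HEK293 stably expressing hABHD6 or hABHD12 pre-incubated with compound 30 min at 37 °C in […], 0.1% BSA, pH 7.6; then 10 μM 2-OG for 5 min at 37 °C. Aqueous phase tritium counted after CHCl3:MeOH stop; no-enzyme blanks and non-transfected HEK293 hydrolysis subtracted. Controls WWL70 10 μM, THL 20 μM.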

Cannabinoid receptor 2 [3] = molecular target: T3, Cannabinoid receptor 2 (Homo sapiens, UniProt P34972); test: Displacement of [3H]CP55940 from recombinant human CB2R expressed in CHO cell membranes incubated for 90 mins; design: species or system Membrane
T3 sequence (P34972 whole entry): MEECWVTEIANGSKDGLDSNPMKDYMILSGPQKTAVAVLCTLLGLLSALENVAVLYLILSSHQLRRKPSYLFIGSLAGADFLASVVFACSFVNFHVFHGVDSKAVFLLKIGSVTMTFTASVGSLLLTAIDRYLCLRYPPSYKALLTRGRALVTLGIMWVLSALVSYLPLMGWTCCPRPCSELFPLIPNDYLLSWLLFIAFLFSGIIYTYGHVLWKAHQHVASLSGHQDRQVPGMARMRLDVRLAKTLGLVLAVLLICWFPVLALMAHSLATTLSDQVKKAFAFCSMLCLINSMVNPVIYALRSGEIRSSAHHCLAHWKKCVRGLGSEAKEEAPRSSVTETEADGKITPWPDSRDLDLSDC

[4] = molecular target: T4, Lysophosphatidylserine lipase ABHD12 (Homo sapiens, UniProt Q8N2K0); test: Inhibition of human ABHD12 expressed in HEK293 cells using 2-OG as substrate preincubated for 30 mins followed by substrate addition and measured after 5 mins by liquid scintillation spectroscopy; assay type: cell-based; procedure, shortened: as §1
T4 sequence (Q8N2K0 whole entry): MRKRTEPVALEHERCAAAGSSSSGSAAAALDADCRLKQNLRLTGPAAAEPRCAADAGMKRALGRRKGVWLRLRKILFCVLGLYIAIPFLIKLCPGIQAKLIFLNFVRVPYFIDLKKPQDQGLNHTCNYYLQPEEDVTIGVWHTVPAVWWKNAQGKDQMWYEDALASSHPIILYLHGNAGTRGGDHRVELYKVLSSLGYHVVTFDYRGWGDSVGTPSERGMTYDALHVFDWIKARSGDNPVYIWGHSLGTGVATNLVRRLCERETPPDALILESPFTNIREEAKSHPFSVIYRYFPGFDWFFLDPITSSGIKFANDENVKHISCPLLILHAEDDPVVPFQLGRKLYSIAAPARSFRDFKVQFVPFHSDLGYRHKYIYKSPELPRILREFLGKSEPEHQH

Monoglyceride lipase = molecular target: T5, Monoglyceride lipase (Homo sapiens, UniProt Q99685); test: Inhibition of MAGL in human U937 cells using [glycerol-1,2,3-3H]2-OG as substrate preincubated for 15 mins followed by substrate addition and measured after 15 mins by liquid scintillation spectroscopy; assay type: cell-based, U-937
T5 sequence (Q99685 whole entry): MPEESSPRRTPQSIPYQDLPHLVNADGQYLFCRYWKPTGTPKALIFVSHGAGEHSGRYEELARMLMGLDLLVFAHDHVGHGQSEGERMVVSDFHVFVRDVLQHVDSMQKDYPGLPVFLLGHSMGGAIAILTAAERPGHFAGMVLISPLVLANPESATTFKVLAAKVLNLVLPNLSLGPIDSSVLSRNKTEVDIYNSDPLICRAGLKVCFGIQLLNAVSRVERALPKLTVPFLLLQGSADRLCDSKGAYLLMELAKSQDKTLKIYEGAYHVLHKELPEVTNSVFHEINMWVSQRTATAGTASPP
Procedure, shortened: (§2)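 Intact U937 cells, 10^6 per condition, pre-incubated with compound 15 min at 37 °C with shaking (screen at 10 μM; full curves for hits). Substrate: 1 μM AEA with 1 nM [3H]AEA (FAAH) or 10 μM 2-OG with 5 nM [3H]2-OG (MAGL), 15 min at 37 °C. Stopped with CHCl3:MeOH 1:1, aqueous tritium counted; mean ± SD, ≥3 experiments in triplicate.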

[5] = molecular target: T6, Fatty-acid amide hydrolase 1 (Homo sapiens, UniProt O00519); test: Inhibition of FAAH in human U937 cells using [ethanolamine-1-3H]AEA as substrate preincubated for 15 mins followed by substrate addition and measured after 15 mins by liquid scintillation spectroscopy; assay type: cell-based, U-937; procedure, shortened: as §2
T6 sequence (O00519 whole entry): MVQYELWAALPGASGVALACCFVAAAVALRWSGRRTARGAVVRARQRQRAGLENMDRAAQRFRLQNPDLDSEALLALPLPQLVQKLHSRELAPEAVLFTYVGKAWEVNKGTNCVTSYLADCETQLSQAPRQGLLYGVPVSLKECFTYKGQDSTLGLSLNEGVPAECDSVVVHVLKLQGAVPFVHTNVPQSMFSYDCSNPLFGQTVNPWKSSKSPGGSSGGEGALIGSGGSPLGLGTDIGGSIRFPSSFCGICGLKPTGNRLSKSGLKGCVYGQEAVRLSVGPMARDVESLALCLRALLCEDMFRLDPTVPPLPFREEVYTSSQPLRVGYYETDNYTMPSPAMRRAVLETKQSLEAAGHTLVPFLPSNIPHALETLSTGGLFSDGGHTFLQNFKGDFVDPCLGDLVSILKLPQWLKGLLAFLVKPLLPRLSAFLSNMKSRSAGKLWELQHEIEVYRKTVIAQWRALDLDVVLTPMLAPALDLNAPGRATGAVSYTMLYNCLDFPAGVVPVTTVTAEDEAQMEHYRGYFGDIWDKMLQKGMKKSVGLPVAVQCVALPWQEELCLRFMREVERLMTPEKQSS

Cannabinoid receptor 1 [6] = molecular target: T1, Cannabinoid receptor 1; test: Agonist activity at human CB1R expressed in CHO cell membranes after 90 mins by [35S]GTPgammaS assay; assay type: functional, Membrane
Procedure, shortened: (§3)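 In-house CHO membranes expressing hCB1 or hCB2 (10 µg) in 50 mM Tris-HCl, 3 mM MgCl2, 0.2 mM EDTA, 100 mM NaCl, 0.5% fatty-acid-free BSA, pH 7.4, with 10 μM GDP and 0.1 nM [35S]GTPγS. Incubated 90 min at 30 °C; antagonist pre-incubated 30 min. Nonspecific binding with 10 μM GTPγS; bound label by filtration and counting; ≥3 experiments in triplicate.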

Homo sapiens = species on record: Homo sapiens; test: Selectivity index, ratio of Ki for human CB1R expressed in CHO cell membranes to Ki for human CB2R expressed in CHO cell membranes; assay type: cell-based
Cannabinoid receptor 2 [7] = molecular target: T3, Cannabinoid receptor 2; test: Agonist activity at human CB2R expressed in CHO cell membranes after 90 mins by [35S]GTPgammaS assay; assay type: functional, Membrane; procedure, shortened: as §3
Mus musculus [8] = test: In vivo agonist activity at CB1R in BALB/c mouse assessed as reduction in spontaneous locomotion at 5 mg/kg, ip measured after 1 hr by rotarod test; assay type: functional, organism-based
Procedure, shortened: (§4)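 BALB/c mice given 5 mg/kg i.p. in DMSO (20 µL), tested 1 h later. Rectal temperature change from basal; catalepsy by bar test (4 cm bar, 120 s cut-off); locomotion by rotarod latency to fall at 4 rpm (120 s cut-off, 3 trials); analgesia by hot plate at 54-56 °C, first paw lick or shake. n = 5-20 per group.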

Mus musculus [9] = test: In vivo agonist activity at CB1R in BALB/c mouse assessed as reduction in body temperature at 5 mg/kg, ip measured after 1 hr by tetrad test; assay type: functional, organism-based; procedure, shortened: as §4
Cannabinoid receptor 1 [10] = molecular target: T1, Cannabinoid receptor 1; test: Antagonist activity at human CB1R expressed in CHO cell membranes preincubated for 30 mins followed by GTPgammaS addition and measured after 90 mins by [35S]GTPgammaS assay; assay type: functional, Membrane; procedure, shortened: as §3
Mus musculus [11] = test: In vivo agonist activity at CB1R in BALB/c mouse assessed as induction of analgesia at 5 mg/kg, ip measured after 1 hr by hotplate test; assay type: functional, organism-based; procedure, shortened: as §4
Mus musculus [12] = test: In vivo agonist activity at CB1R in BALB/c mouse assessed as catalpesy-like behaviour by measuring increase in immobility time at 5 mg/kg, ip measured after 1 hr by bar test; assay type: functional, organism-based; procedure, shortened: as §4
Cannabinoid receptor 2 [13] = molecular target: T3, Cannabinoid receptor 2; test: Inverse agonist activity at human CB2R expressed in CHO cell membranes after 90 mins by [35S]GTPgammaS assay; assay type: functional, Membrane; procedure, shortened: as §3
[14] = molecular target: Cannabinoid receptor 1 (Rattus norvegicus) (UniProt P20272); test: Agonist activity at CB1R in Sprague-Dawley rat hippocampal synaptosomes assessed as inhibition of 4-AP evoked glutamate release at 10 uM preincubated for 8 mins followed by 4-AP addition in presence of 1 uM CB2R antagonist, SR144528 by HPLC analysis; assay type: subcellular; conditions: Hippocampus, filed as agonist
Sequence of Cannabinoid receptor 1 (Rattus norvegicus) (P20272 whole entry, the tested form may be a part): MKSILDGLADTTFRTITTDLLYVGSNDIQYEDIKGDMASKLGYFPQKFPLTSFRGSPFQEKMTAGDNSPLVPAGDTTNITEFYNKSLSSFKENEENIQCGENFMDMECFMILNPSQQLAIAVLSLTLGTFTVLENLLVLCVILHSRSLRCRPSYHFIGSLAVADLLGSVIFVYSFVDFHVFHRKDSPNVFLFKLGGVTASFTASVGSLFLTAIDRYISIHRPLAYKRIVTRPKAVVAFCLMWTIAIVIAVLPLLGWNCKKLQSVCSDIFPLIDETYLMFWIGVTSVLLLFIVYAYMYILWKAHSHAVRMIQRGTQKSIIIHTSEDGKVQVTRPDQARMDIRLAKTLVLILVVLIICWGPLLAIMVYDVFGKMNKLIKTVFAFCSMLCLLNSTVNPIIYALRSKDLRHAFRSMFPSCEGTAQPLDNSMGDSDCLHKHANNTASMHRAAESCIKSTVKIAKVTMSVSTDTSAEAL
Procedure, shortened: (§5)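 Rat (male Sprague Dawley, 200-250 g) hippocampal synaptosomes from Percoll gradient, superfused at 37 °C (0.5 ml/min); 4-AP 600 μM for 2 min. Compounds and antagonists (SR141716A, SR144528, 1 μM) added 8 min before 4-AP and kept during it; basal effects tested by 2-min exposure alone. Endogenous glutamate by HPLC as pmol/mg protein; overflow = stimulated minus basal in control chambers; n = 3–9, triplicate.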

[15] = molecular target: Cannabinoid receptor 1 (Rattus norvegicus) (UniProt P20272); test: Agonist activity at CB1R in Sprague-Dawley rat hippocampal synaptosomes assessed as inhibition of 4-AP evoked glutamate release at 10 uM preincubated for 8 mins followed by 4-AP addition by HPLC analysis; assay type: subcellular; conditions: Hippocampus, filed as agonist; procedure, shortened: as §5

Compound | Ki (Cannabinoid receptor 1 [1]) [nM] | IC50 [2] [nM] | Ki (Cannabinoid receptor 2 [3]) [nM] | IC50 [4] [nM] | IC50 (Monoglyceride lipase) [nM] | IC50 [5] [nM] | EC50 (Cannabinoid receptor 1 [6]) [nM] | Ratio Ki (Homo sapiens) | EC50 (Cannabinoid receptor 2 [7]) [nM] | Activity (Mus musculus [8]) | Activity (Mus musculus [9]) | EC50 (Cannabinoid receptor 1 [10]) [nM] | Activity (Mus musculus [11]) | Activity (Mus musculus [12]) | EC50 (Cannabinoid receptor 2 [13]) [nM] | Activity [14] | Activity [15]
Cc1nc(OCc2ccc(F)cc2)c(C(=O)NC2CCCCCC2)cc1-c1ccc(F)cc1 | 4600 | > 10000 | 531 | > 10000 | > 10000 | > 10000 | – | – | – | – | – | – | – | – | – | – | –
CO[C@@H]1O[C@H](CNC(=O)c2cc(Br)c(C)n(Cc3ccc(F)cc3)c2=O)[C@H](O)[C@H](O)[C@H]1O | > 10000 | > 10000 | > 10000 | > 10000 | > 10000 | > 10000 | – | – | – | – | – | – | – | – | – | – | –
CC(=O)N[C@@H]1[C@@H](O)[C@H](O)[C@@H](CO)O[C@H]1NC(=O)c1cc(Br)c(C)n(Cc2ccc(F)cc2)c1=O | > 10000 | > 10000 | > 10000 | > 10000 | > 10000 | > 10000 | – | – | – | – | – | – | – | – | – | – | –
Cc1c(Br)cc(C(=O)NC2CCNCC2)c(=O)n1Cc1ccc(F)cc1 | > 10000 | > 10000 | > 10000 | > 10000 | > 10000 | > 10000 | – | – | – | – | – | – | – | – | – | – | –
Cc1c(Cl)cc(C(=O)NC2CCCCCC2)c(=O)n1Cc1ccc(F)cc1 | 3.7 | > 10000 | 4.3 | > 10000 | > 10000 | 5900 | 1.12 | 0.86 | 3.3 | – | – | – | – | – | – | – | –
Cc1c(-c2ccccc2)cc(C(=O)NC2CCCCCC2)c(=O)n1Cc1ccc(F)cc1 | 176 | > 10000 | 5.7 | > 10000 | > 10000 | 560 | – | – | – | inactive | inactive | 0.36 | inactive | inactive | 17 | – | –
CCCCC/C=C\C/C=C\C/C=C\C/C=C\CCCC(=O)NCCCl | – | – | – | – | – | – | – | – | – | – | – | – | – | – | – | Active | Active
Cc1ccc(C(=O)NC2CCCCCC2)c(=O)n1Cc1ccc(F)cc1 | 37.7 | > 10000 | 4.7 | > 10000 | > 10000 | > 10000 | 40.4 | – | 4.15 | – | – | – | – | – | – | – | –
Cc1c(F)cc(C(=O)NC2CCCCCC2)c(=O)n1Cc1ccc(F)cc1 | 4.9 | > 10000 | 5.7 | > 10000 | > 10000 | > 10000 | 43.2 | 0.86 | 24.4 | – | – | – | – | – | – | – | –
Cc1nc(OCc2ccc(F)cc2)c(C(=O)NC2CCCCCC2)cc1Br | 76.1 | > 10000 | 1.5 | 2100 | > 10000 | > 10000 | 586 | – | 31.6 | – | – | – | – | – | – | – | –
Cc1ccc(C(=O)NC2CCCCCC2)c(OCc2ccc(F)cc2)n1 | 16.6 | > 10000 | 33.9 | > 10000 | > 10000 | > 10000 | 86.2 | 0.49 | 11.6 | – | – | – | – | – | – | – | –
COc1ccc(-c2cc(C(=O)NC3CCCCCC3)c(OCc3ccc(F)cc3)nc2C)cc1 | > 10000 | 530 | 919 | > 10000 | > 10000 | > 10000 | – | – | – | – | – | – | – | – | – | – | –
